Measurements from ChEMBL document CHEMBL3259670, “Discovery of 1-aryloxyethyl piperazine derivatives as Kv1.5 potassium channel inhibitors (part I)” (Eur J Med Chem, 2014).
Structures can show the parent of a compound that is named as a salt. Calls of active or inactive are those of the source. The rule behind the calls is not given here.

Key:
[1] = target: T1, Potassium voltage-gated channel subfamily A member 5 (Homo sapiens, UniProt P22460); assay: Inhibition of human Kv1.5 channel expressed in HEK293 cells by whole cell patch clamp assay; format: cell-based
T1 sequence (P22460 whole entry): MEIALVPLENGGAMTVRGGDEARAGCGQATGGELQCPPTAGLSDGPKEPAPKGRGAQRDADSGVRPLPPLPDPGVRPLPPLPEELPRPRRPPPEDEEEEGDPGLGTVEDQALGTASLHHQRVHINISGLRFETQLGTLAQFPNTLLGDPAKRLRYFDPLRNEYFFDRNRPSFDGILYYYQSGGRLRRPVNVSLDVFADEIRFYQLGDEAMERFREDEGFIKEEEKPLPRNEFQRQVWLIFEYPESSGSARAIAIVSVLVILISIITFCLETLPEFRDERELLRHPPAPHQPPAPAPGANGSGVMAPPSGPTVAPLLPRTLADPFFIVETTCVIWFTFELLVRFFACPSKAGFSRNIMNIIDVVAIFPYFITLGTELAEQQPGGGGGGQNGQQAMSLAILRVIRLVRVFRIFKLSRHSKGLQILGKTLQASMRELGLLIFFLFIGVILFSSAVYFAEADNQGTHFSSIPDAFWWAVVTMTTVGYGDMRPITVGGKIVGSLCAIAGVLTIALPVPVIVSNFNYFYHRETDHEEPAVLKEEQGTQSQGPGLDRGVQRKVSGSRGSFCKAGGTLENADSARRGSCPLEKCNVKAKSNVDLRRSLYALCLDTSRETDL
Method in brief: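 Whole-cell patch clamp was done on transfected HEK293 cells, harvested by trypsin and used the same day, with 4–6 MΩ pipettes at 25 °C. IKur was elicited by 500-ms steps to +60 mV from a −80 mV holding potential at 0.1 Hz. Compound was applied at least 5 min after current stabilization. IC50 came from cell-by-cell Hill fits, with at least 3 cells per concentration; mean ± SD.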

MDR1 [2] = assay: (§1) Apparent permeability from basolateral to apical side in MDCK cells expressing MDR1; format: ADME, cell-based, Canis lupus familiaris; details: dog, MDCK-MDR1
Method in brief: (§2)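 Bidirectional transport (apical→basolateral and basolateral→apical) was measured in parental MDCK cells and in MDR1-MDCK cells, which stably express multidrug resistance gene 1, to assess P-glycoprotein substrate status. Apparent permeability coefficients (Papp) were determined for each direction. Efflux ratios are ratios of the directional Papp values, computed per cell line. Mean ± SD, n = 3.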

MDCK [3] = assay: Apparent permeability from basolateral to apical side in MDCK cells; format: ADME, cell-based, Canis lupus familiaris; details: dog; method in brief: as §2
MDCK [4] = assay: Apparent permeability from apical to basolateral side in MDCK cells; format: ADME, cell-based, Canis lupus familiaris; details: dog; method in brief: as §2
MDCK [5] = assay: Efflux ratio of permeability from apical to basolateral over basolateral to apical in MDCK cells expressing MDR1; format: ADME, cell-based, Canis lupus familiaris; details: dog; method in brief: as §2
[6] = Dissociation constant, pKa of the compound; format: physicochemical
Method in brief: (§3)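 pKa and log D at pH 7.4 were determined by Avdeef–Bucher potentiometric titration on a Gemini Profiler instrument.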

MDCK [7] = assay: Efflux ratio of permeability from apical to basolateral over basolateral to apical in MDCK cells; format: ADME, cell-based, Canis lupus familiaris; details: dog; method in brief: as §2
[8] = Partition coefficient, log D of the compound at pH 7.4; format: physicochemical; details: octanol/water; method in brief: as §3
MDR1 [9] = assay: (§4) Apparent permeability from apical to basolateral side in MDCK cells expressing MDR1; format: ADME, cell-based, Canis lupus familiaris; details: dog, MDCK-MDR1; method in brief: as §2
[10] = target: T1, Potassium voltage-gated channel subfamily A member 5; assay: Inhibition of human Kv1.5 channel expressed in HEK293 cells at 11 uM by whole cell patch clamp assay; format: cell-based
MDCK [11] = assay: as §1; format: ADME, cell-based, Canis lupus familiaris; details: dog, mdck; method in brief: as §2
MDCK [12] = assay: as §4; format: ADME, cell-based, Canis lupus familiaris; details: dog, mdck; method in brief: as §2
Rattus norvegicus [13] = assay: Inhibition of Cacl2-Ach-induced atrial fibrillation Sprague-Dawley rat model assessed as reduction in duration of atrial fibrillation at 1.25 mg/kg, ip during day 1 to day 3; format: functional, organism-based; parameters: dose 1.25 mg/kg; details: Cardiac atrium
Rattus norvegicus [14] = assay: Inhibition of Cacl2-Ach-induced atrial fibrillation Sprague-Dawley rat model assessed as reduction in duration of atrial fibrillation at 1.25 mg/kg, ip during day 4 to day 7; format: functional, organism-based; parameters: dose 1.25 mg/kg; details: Cardiac atrium
Rattus norvegicus [15] = assay: Inhibition of Cacl2-Ach-induced atrial fibrillation Sprague-Dawley rat model assessed as increase in atrial effective refractory period at 1.25 mg/kg, ip; details: Cardiac atrium

| IC50 [1] [µM] | Structure (SMILES) | other results |
| --- | --- | --- |
| 8.93 | Cc1ccc(OCCN2CCN(CC(=O)Nc3nccs3)CC2)cc1 |  |
| 12.7 | O=C(c1cccs1)N1CCN(CCOc2ccc(F)cc2)CC1 |  |
| 1.24 | Cc1ccccc1OCCN1CCN(CC(=O)Nc2nccs2)CC1 | Papp B→A (MDR1 [2]): 32.3 ×10⁻⁶ cm/s; Papp (MDCK [3]): 34.2 ×10⁻⁶ cm/s; Papp (MDCK [4]): 32.2 ×10⁻⁶ cm/s; Ratio (MDCK [5]): 0.92; pKa [6]: 7.11; Ratio (MDCK [7]): 1.09; logD [8]: 2.45; Papp A→B (MDR1 [9]): 28.9 ×10⁻⁶ cm/s |
| 10.2 | N#Cc1ccc(OCCN2CCN(C(=O)c3cccs3)CC2)cc1 |  |
|  | CCOC(=O)c1ccc(OCCN2CCN(CC(=O)Nc3nccs3)CC2)cc1 | inhibition [10]: 32.1% |
| 6.44 | O=C(c1cccs1)N1CCN(CCOc2ccc(OC(F)(F)F)cc2)CC1 |  |
| 85.9 | Cc1cccc(C)c1OCCN1CCN(CC(=O)Nc2nccs2)CC1 |  |
| 16.1 | Cc1ccc(NC(=O)CN2CCN(CCOc3ccccc3)CC2)cc1 |  |
| 38.8 | O=C(c1ccccc1)N1CCN(CCOc2ccccc2)CC1 |  |
| 4.23 | N#Cc1ccc(OCCN2CCN(C(=O)c3ccccc3)CC2)cc1 |  |
| 7.14 | Cc1ccc(C(=O)N2CCN(CCOc3ccccc3)CC2)cc1 |  |
| 0.97 | N#Cc1ccc(OCCN2CCN(CC(=O)Nc3nccs3)CC2)cc1 | Papp (MDCK [11]): 19.8 ×10⁻⁶ cm/s; Papp (MDCK [3]): 16.7 ×10⁻⁶ cm/s; Papp (MDCK [4]): 14.8 ×10⁻⁶ cm/s; Ratio (MDCK [5]): 1.14; pKa [6]: 6.37; Ratio (MDCK [7]): 1.14; logD [8]: 1.72; Papp (MDCK [12]): 18.9 ×10⁻⁶ cm/s |
| 3.59 | O=C(CN1CCN(CCOc2ccc(Cl)cc2)CC1)Nc1ccccc1Cl |  |
| 48.4 | O=C(c1cccs1)N1CCN(c2ccc(OC(F)(F)F)cc2)CC1 |  |
| 68 | O=C(CN1CCN(CCOc2ccc3ccccc3c2)CC1)Nc1nccs1 |  |
| 29.3 | O=C(CN1CCN(CCOc2ccccc2)CC1)Nc1nccs1 |  |
| 50.2 | Cc1ccc(OCCN2CCN(CC(=O)Nc3nccs3)CC2)cc1C |  |
| 12.2 | O=C(c1cccs1)N1CCN(CCOc2ccc(Br)cc2)CC1 |  |
| 63.2 | CC(C)(C)c1ccc(OCCN2CCN(CC(=O)Nc3nccs3)CC2)cc1 |  |
|  | CCOc1ccccc1OCCN1CCN(CC(=O)Nc2nccs2)CC1 | inhibition [10]: 11.9% |
| 5.18 | O=C(CN1CCN(CCOc2ccc(Cl)cc2)CC1)Nc1nccs1 |  |
| 2.37 | CCCCc1oc2ccc(NS(C)(=O)=O)cc2c1C(=O)c1ccc(OCCCN(CCCC)CCCC)cc1 [DRONEDARONE HYDROCHLORIDE] | Activity (Rattus norvegicus [13]): inactive; Activity (Rattus norvegicus [14]): Active; Activity (Rattus norvegicus [15]): Active |
| 13.5 | Cc1ccccc1OCCN1CCN(C(=O)c2cccs2)CC1 |  |
| 16.1 | COc1ccc(C(=O)N2CCN(CCOc3ccccc3)CC2)cc1 |  |
| 28.6 | O=C(CN1CCN(CCOc2ccccc2)CC1)Nc1ccccc1 |  |
